Converted amounts (≈) assume the structure as drawn.
What was measured:
[1] = Selectivity index, ratio of EC50 for toxicity in human BEAS2B cells to MIC100 for antifungal activity against Candida albicans ATCC 10231; type: cell-based; settings: BEAS-2B cells, read-out: Selectivity Index
In short: (§1)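 Selectivity index is the EC50 against the mammalian line (A549 or BEAS-2B) divided by the MIC against the given fungal strain.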

[2] = Selectivity index, ratio of EC50 for toxicity in human A549 cells to MIC for antifungal activity against Candida parapsilosis ATCC 22019
Candida albicans [3] = assay: Antifungal activity against Candida albicans ATCC 10231 incubated for 48 hrs by modified CLSI M27-A3 protocol based method; type: functional; settings: ATCC 10231, 48 h, read-out: MIC100
In short: (§2)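 For C. albicans ATCC 10231, C. krusei ATCC 6258 and C. parapsilosis ATCC 22019, MIC-0 was read, meaning complete growth inhibition. For azole controls, MIC-2 (50% growth inhibition) was reported instead. Caspofungin and voriconazole were tested here; other controls came from earlier work.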

[4] = Hemolytic activity in mouse erythrocytes assessed as hemolysis level at 125 ug/ml incubated for 1 hr at 37 degC; type: ADME, cell-based, Erythrocyte; settings: read-out: Activity
In short: (§3)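 Mouse erythrocytes incubated 1 h at 37 °C with test agents over 1.95 to 125 µg/mL. Percent lysis is read for each concentration.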

[5] = Selectivity index, ratio of […] for toxicity in human BEAS2B cells to MIC50 for antifungal activity against Aspergillus terreus ATCC MYA-3633; type: cell-based; settings: BEAS-2B cells, read-out: Selectivity Index
[6] = Selectivity index, ratio of […] for toxicity in human A549 cells to MIC50 for antifungal activity against Aspergillus terreus ATCC MYA-3633; type: cell-based; settings: read-out: Selectivity Index
[7] = Selectivity index, ratio of […] for toxicity in human A549 cells to MIC50 for antifungal activity against Aspergillus nidulans ATCC 38163; type: cell-based; settings: read-out: Selectivity Index
[8] = Selectivity index, ratio of EC50 for toxicity in human A549 cells to MIC50 for antifungal activity against ITC and FLC-susceptible Candida albicans ATCC MYA-2876; type: cell-based; settings: read-out: Selectivity Index; in short: as §1
[9] = Selectivity index, ratio of EC50 for toxicity in human BEAS2B cells to MIC50 for antifungal activity against Candida glabrata ATCC 2001; type: cell-based; settings: BEAS-2B cells, read-out: Selectivity Index; in short: as §1
[10] = Selectivity index, ratio of EC50 for toxicity in human A549 cells to MIC100 for antifungal activity against Candida albicans ATCC 10231; type: cell-based; settings: read-out: Selectivity Index; in short: as §1
[11] = Selectivity index, ratio of EC50 for toxicity in human BEAS2B cells to MIC50 for antifungal activity against Candida krusei ATCC 6258; settings: BEAS-2B cells
[12] = Selectivity index, ratio of EC50 for toxicity in human A549 cells to MIC50 for antifungal activity against ITC and FLC-resistant Candida albicans ATCC 1237; type: cell-based; settings: read-out: Selectivity Index; in short: as §1
Candida albicans [13] = assay: Antifungal activity against ITC and FLC-susceptible Candida albicans ATCC MYA-2876 incubated for 48 hrs by modified CLSI M27-A3 protocol based method; type: functional; settings: ATCC MYA-2876, 48 h
In short: (§4)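 Because these Candida strains show trailing growth, MIC-2 was read, meaning 50% growth inhibition. Caspofungin and voriconazole were tested here; other controls came from earlier work.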

[14] = Selectivity index, ratio of EC50 for toxicity in human A549 cells to MIC50 for antifungal activity against Candida krusei ATCC 6258
Candida parapsilosis = assay: Antifungal activity against Candida parapsilosis ATCC 22019 incubated for 48 hrs by modified CLSI M27-A3 protocol based method; type: functional; settings: Lodderomyces parapsilosis, ATCC 22019, 48 h; read-out: MIC100; in short: as §2
[15] = Selectivity index, ratio of […] for toxicity in human BEAS2B cells to MIC50 for antifungal activity against Aspergillus flavus ATCC MYA-3631; type: cell-based; settings: BEAS-2B cells, read-out: Selectivity Index
[16] = Hemolytic activity in mouse erythrocytes assessed as hemolysis level at 15.6 ug/ml incubated for 1 hr at 37 degC; type: ADME, cell-based, Erythrocyte; settings: read-out: Activity; in short: as §3
in vitro = settings: mouse, mouse erythrocytes
Aspergillus flavus = assay: Antifungal activity against Aspergillus flavus ATCC MYA-3631 incubated for 48 hrs by CLSI M38-A2 protocol based method; type: functional; settings: ATCC MYA-3631, 48 h, read-out: MIC100
Candida albicans [17] = assay: Antifungal activity against ITC and FLC-resistant Candida albicans ATCC MYA-1003 incubated for 48 hrs by modified CLSI M27-A3 protocol based method; type: functional; settings: ATCC MYA-1003, 48 h; in short: as §4
Candida albicans [18] = assay: Antifungal activity against ITC and FLC-susceptible Candida albicans ATCC MYA-2310 incubated for 48 hrs by modified CLSI M27-A3 protocol based method; type: functional; settings: ATCC MYA-2310, 48 h
[19] = Selectivity index, ratio of EC50 for toxicity in human BEAS2B cells to MIC for antifungal activity against Candida parapsilosis ATCC 22019; settings: BEAS-2B cells
Candida albicans [20] = assay: Antifungal activity against Candida albicans ATCC 64124 incubated for 48 hrs by modified CLSI M27-A3 protocol based method; type: functional; settings: ATCC 64124, 48 h
[21] = Selectivity index, ratio of EC50 for toxicity in human BEAS2B cells to MIC50 for antifungal activity against ITC and FLC-resistant Candida albicans ATCC MYA-1003; type: cell-based; settings: BEAS-2B cells, read-out: Selectivity Index; in short: as §1
[22] = Toxicity in human BEAS2B cells assessed as reduction in cell viability incubated for 24 hrs by resazurin dye based assay; settings: BEAS-2B cells
In short: (§5)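 Toxicity tested in the nucleated lines A549 and BEAS-2B to give EC50 values. Selectivity index is EC50 against the mammalian line divided by the MIC against a given fungal strain.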

[23] = Selectivity index, ratio of EC50 for toxicity in human A549 cells to MIC50 for antifungal activity against ITC and FLC-susceptible Candida albicans ATCC MYA-2310; type: cell-based; settings: read-out: Selectivity Index; in short: as §1
[24] = Selectivity index, ratio of EC50 for toxicity in human A549 cells to MIC50 for antifungal activity against ITC and FLC-resistant Candida albicans ATCC MYA-90819; type: cell-based; settings: read-out: Selectivity Index; in short: as §1
[25] = Selectivity index, ratio of EC50 for toxicity in human A549 cells to MIC50 for antifungal activity against ITC and FLC-resistant Candida albicans ATCC MYA-1003; type: cell-based; settings: read-out: Selectivity Index; in short: as §1
[26] = Toxicity in human A549 cells assessed as reduction in cell viability incubated for 24 hrs by resazurin dye based assay; in short: as §5
Aspergillus nidulans = assay: Antifungal activity against Aspergillus nidulans ATCC 38163 incubated for 48 hrs by CLSI M38-A2 protocol based method; type: functional; settings: ATCC 38163, 48 h, read-out: MIC100
[27] = Hemolytic activity in mouse erythrocytes assessed as hemolysis level at 31.3 ug/ml incubated for 1 hr at 37 degC; type: ADME, cell-based, Erythrocyte; settings: read-out: Activity; in short: as §3
[28] = Selectivity index, ratio of […] for toxicity in human A549 cells to MIC50 for antifungal activity against Aspergillus flavus ATCC MYA-3631; type: cell-based; settings: read-out: Selectivity Index
[29] = Selectivity index, ratio of EC50 for toxicity in human BEAS2B cells to MIC50 for antifungal activity against Candida albicans ATCC 64124; type: cell-based; settings: BEAS-2B cells, read-out: Selectivity Index; in short: as §1

| Structure (SMILES) | selectivity ratio [1] | selectivity ratio [2] | MIC (Candida albicans [3]) | hemolysis at 1 h, 125 ug/ml [4] | selectivity ratio [5] | selectivity ratio [6] | selectivity ratio [7] | selectivity ratio [8] | selectivity ratio [9] | selectivity ratio [10] | selectivity ratio [11] | selectivity ratio [12] | MIC50 (Candida albicans [13]) | selectivity ratio [14] | MIC (Candida parapsilosis) | selectivity ratio [15] | hemolysis at 1 h, 15.6 ug/ml [16] | hemolysis at 1 h, 62.5 ug/ml (in vitro) | MIC (Aspergillus flavus) | MIC50 (Candida albicans [17]) | also measured |
| --- | --- | --- | --- | --- | --- | --- | --- | --- | --- | --- | --- | --- | --- | --- | --- | --- | --- | --- | --- | --- | --- |
| CCCCCCC(O)(Cn1cncn1)c1ccc(F)cc1 (stereo unspecified) | 2 | 65 | 53.5 µM (≈ 15.6 µg/mL) | 24.1% | 2 | 2 | 16 | 4 | 4 | 2 | 32 | 1 | 26.8 µM (≈ 7.81 µg/mL) | 32 | 1.6 µM (≈ 0.466 µg/mL) | 1 | 0% | 7% | > 107 µM | 26.8 µM (≈ 7.81 µg/mL) | MIC50 (Candida albicans [18]): 26.8 µM (≈ 7.81 µg/mL); selectivity ratio [19]: 65; MIC50 (Candida albicans [20]): > 107 µM; selectivity ratio [21]: 4; EC50 at 24 h [22]: > 31.3 µg/mL; selectivity ratio [23]: 4; selectivity ratio [24]: 32; selectivity ratio [25]: 4; EC50 at 24 h [26]: > 31.3 µg/mL; MIC (Aspergillus nidulans): 6.7 µM (≈ 1.95 µg/mL); hemolysis at 1 h, 31.3 ug/ml [27]: 0%; selectivity ratio [28]: 1; selectivity ratio [29]: 1 |
| CCCCCCC(O)(Cn1cncn1)c1ccccc1F (stereo unspecified) | 16 | 261 | 6.7 µM (≈ 1.95 µg/mL) | 85.6% | 8 | 8 | 65 | 32 | 32 | 16 | 522 | 32 | 3.3 µM (≈ 0.962 µg/mL) | 522 | 0.41 µM (≈ 0.119 µg/mL) | 1 to 2 | 0% | 28.8% | 53.5 to 107 µM (≈ 15.6 to 31.3 µg/mL) | 13.4 µM (≈ 3.9 µg/mL) | MIC50 (Candida albicans [18]): 3.3 µM (≈ 0.962 µg/mL); selectivity ratio [19]: 261; MIC50 (Candida albicans [20]): > 107 µM; selectivity ratio [21]: 8; EC50 at 24 h [22]: > 31.3 µg/mL; selectivity ratio [23]: 32; selectivity ratio [24]: 130; selectivity ratio [25]: 8; EC50 at 24 h [26]: > 31.3 µg/mL; MIC (Aspergillus nidulans): 1.6 µM (≈ 0.466 µg/mL); hemolysis at 1 h, 31.3 ug/ml [27]: 8.7%; selectivity ratio [28]: 1 to 2; selectivity ratio [29]: 1 |

— ChEMBL document CHEMBL4265871, “Novel alkylated azoles as potent antifungals” (Eur J Med Chem, 2017)
